Source: ChEMBL document CHEMBL3352466 (J Med Chem, 2014)
Calls of active or inactive are those of the source. The calls are words filed in the database; no cut-off is given here.

Legend:
[1] = target: Cellular tumor antigen p53 (Homo sapiens) (UniProt P04637); assay: Activation of p53 Ser15 phosphorylation in human A549 cells at 100 nM after 0.5 to 4 hrs by Western blot method; assay type: cell-based
In short: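 A-549 cells exposed to 100 nM for the indicated times; whole-cell extracts immunoblotted with phospho-specific antibodies (p-ATM, p-ATR, p-Chk1, p-Chk2, p-H2AX, p-p53), with pan antibody to each protein and β-actin as loading controls.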

[2] = tested on: Mus musculus; assay: Toxicity in human HCT116 cells xenografted nu/nu mouse assessed as body weight changes at 5 mg/kg, iv qd for 7 days and then intraperitoneally once every day to the end; assay type: organism-based, HCT-116; design: dose 5 mg/kg, route intravenous; conditions: in vivo, 168 h
In short: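 HCT116 xenografts were grown to about 200 mm3, then mice were randomized into groups (n = 8). Dosing was i.v. for 7 days, then i.p. once daily to the end. Vehicle was saline with 5% DMSO and 5% cremophor. Tumor growth and body weight were measured three times per week, and groups were compared by Student's t-test.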

Sequence of Cellular tumor antigen p53 (Homo sapiens) (P04637 whole entry, looked up): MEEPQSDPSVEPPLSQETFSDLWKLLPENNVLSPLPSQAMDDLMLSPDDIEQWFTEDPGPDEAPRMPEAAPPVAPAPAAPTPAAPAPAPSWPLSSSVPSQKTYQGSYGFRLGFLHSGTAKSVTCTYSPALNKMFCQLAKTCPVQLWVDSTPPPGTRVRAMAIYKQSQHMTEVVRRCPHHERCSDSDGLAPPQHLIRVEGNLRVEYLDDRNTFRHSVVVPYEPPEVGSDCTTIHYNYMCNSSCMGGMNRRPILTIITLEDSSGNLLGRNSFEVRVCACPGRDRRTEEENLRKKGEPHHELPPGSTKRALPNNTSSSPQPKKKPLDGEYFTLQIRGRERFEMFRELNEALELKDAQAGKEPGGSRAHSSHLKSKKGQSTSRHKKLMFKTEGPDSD

CC[C@@]1(OC(=O)CN/C(Cc2ccc(OC)cc2)=N/S(=O)(=O)c2ccc(C)cc2)C(=O)OCc2c1cc1n(c2=O)Cc2cc3ccccc3nc2-1
Activity [1]: Active | Activity [2]: Non-toxic
